Square brackets hold non-standard residues; d marks the D form. Peptide text beside a SMILES is read from it. * marks the point of attachment. Piperazinyl(4-Ph) = c1ccc(N2CCN(*)CC2)cc1; dGly(2-thienyl) = N[C@@H](C(=O)O)c1cccs1
Experiments:
[1] = Oral bioavailability in rat; type: ADME, organism-based; settings: in vivo
[2] = Half-life is obtained after intravenous dosing of rats.; type: ADME, organism-based; settings: rat, in vivo
[3] = molecular target: T1, Endothelin receptor type B (Homo sapiens, UniProt P24530); assay: Ability to displace endothelin ([125I]ET1) from human Endothelin B receptor
T1 sequence (P24530 whole entry): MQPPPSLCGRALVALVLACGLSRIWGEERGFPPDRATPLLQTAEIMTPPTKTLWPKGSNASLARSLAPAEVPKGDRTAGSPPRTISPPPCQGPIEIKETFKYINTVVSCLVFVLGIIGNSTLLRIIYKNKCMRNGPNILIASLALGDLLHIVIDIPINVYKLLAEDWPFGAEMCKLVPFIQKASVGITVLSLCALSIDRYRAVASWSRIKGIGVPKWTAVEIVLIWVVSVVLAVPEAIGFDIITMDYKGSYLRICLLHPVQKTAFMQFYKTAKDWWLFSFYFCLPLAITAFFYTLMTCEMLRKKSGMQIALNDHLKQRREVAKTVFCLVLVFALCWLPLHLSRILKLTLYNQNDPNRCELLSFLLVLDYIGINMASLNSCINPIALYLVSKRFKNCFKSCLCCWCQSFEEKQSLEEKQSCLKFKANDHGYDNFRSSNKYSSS

Endothelin-1 receptor [4] = molecular target: T2, Endothelin-1 receptor (Homo sapiens, UniProt P25101); assay: Ability to displace endothelin ([125I]ET1) from human Endothelin A receptor
T2 sequence (P25101 whole entry): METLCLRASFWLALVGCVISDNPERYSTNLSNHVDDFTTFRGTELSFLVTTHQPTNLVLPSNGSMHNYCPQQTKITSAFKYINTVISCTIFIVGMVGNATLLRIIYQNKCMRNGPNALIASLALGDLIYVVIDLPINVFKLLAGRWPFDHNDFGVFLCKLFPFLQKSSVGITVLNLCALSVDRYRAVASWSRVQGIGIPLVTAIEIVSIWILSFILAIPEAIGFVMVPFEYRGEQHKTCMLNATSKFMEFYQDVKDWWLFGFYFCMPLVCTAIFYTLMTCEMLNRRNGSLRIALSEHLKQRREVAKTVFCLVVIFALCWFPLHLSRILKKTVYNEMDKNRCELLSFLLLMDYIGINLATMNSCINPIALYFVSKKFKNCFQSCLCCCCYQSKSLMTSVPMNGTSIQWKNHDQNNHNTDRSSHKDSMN
Summary of the method: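 Membranes from CHO cells stably transfected with human ETA, prepared at 4 °C and stored at -80 °C. Buffer: 20 mM Tris pH 7.4, 100 mM NaCl, 10 mM MgCl2, 0.2% BSA, protease inhibitors. Bound ligand separated by glass-fibre filtration. Nonspecific binding with 1 µM unlabeled ET-1. IC50 is the mean of at least two determinations.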

[5] = Ratio of endothelin A receptor and endothelin B receptor.
[6] = Maximum drug concentration is determined after oral dosing in rats.; type: ADME, organism-based; parameters: route oral; settings: rat, in vivo
Rattus norvegicus = assay: Total drug exposure is determined after oral dosing in rats.; type: ADME, organism-based; parameters: concentration or dose not given beside the values; settings: in vivo
[7] = Half-life is obtained after oral dosing of rats.; type: ADME, organism-based; settings: rat, in vivo
[8] = molecular target: T3, Endothelin receptor type B (Sus scrofa, UniProt P35463); assay: Ability to displace endothelin ([125I]ET-3) from endothelin B receptor derived from cerebellar tissue of porcine.
T3 sequence (P35463 whole entry): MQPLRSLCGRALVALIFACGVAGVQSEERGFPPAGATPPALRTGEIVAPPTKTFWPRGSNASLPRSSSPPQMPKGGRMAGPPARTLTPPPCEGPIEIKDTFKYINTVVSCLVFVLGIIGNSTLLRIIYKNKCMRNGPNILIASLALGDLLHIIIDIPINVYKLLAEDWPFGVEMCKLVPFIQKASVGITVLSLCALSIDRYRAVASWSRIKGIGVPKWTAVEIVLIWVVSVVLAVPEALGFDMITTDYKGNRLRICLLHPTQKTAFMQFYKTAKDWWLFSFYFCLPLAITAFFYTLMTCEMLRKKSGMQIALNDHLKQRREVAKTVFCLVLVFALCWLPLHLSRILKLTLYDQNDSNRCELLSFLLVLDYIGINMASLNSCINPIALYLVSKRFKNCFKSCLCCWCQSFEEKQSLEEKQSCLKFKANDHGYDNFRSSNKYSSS

[9] = molecular target: T1, Endothelin receptor type B; assay: Binding assay performed using human Endothelin B receptor (hETB) expressed in chinese hamster ovary cells(CHO); type: cell-based
[10] = molecular target: T1, Endothelin receptor type B; assay: Ability to block the ET-1-induced hydrolysis of inositol phosphate in Endothelin B receptor of chinese hamster ovary(CHO) cells.; type: functional
Endothelin-1 receptor [11] = molecular target: T4, Endothelin-1 receptor (Rattus norvegicus, UniProt P26684); assay: Ability to displace endothelin ([125I]ET1) from endothelin A receptor derived from MMQ cells of rodent.; type: cell-based, Rodentia sp.
T4 sequence (P26684 whole entry): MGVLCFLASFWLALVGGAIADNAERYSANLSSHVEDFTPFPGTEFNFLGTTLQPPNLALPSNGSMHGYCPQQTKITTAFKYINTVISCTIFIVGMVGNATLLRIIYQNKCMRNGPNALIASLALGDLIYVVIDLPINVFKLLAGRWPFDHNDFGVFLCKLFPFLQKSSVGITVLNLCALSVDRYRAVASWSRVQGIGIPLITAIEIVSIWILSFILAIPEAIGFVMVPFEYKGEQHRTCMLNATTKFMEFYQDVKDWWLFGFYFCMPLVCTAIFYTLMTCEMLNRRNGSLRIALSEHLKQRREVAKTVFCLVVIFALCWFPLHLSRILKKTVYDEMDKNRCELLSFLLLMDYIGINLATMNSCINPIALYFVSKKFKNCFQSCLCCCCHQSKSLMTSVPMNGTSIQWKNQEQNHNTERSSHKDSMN

| SMILES | Ratio [5] | IC50 [8] [nM] | IC50 (Endothelin-1 receptor [11]) [nM] | also measured |
| --- | --- | --- | --- | --- |
| COc1ccccc1Oc1c(NS(=O)(=O)c2ccc(C(C)(C)C)cc2)nc(-c2ncccn2)nc1OCCO [BOSENTAN] | – | – | – | bioavailability [1]: 30%; half-life [2]: 4 h |
| CC(C)C[C@@H]1NC(=O)[C@@H](c2cccs2)NC(=O)[C@H](CC(=O)O)NC(=O)[C@H](CC(=O)N2CCN(c3ccccc3)CC2)NC(=O)[C@@H](CC(=O)O)NC(=O)[C@@H](Cc2c[nH]c3ccccc23)NC1=O (cyclo(D(Piperazinyl(4-Ph))D[dGly(2-thienyl)]L[dW][dD])) | 540 | – | – | half-life [2]: 0.5 h; IC50 [3]: 130 nM; IC50 (Endothelin-1 receptor [4]): 0.24 nM |
| CCCN(CCN1C[C@H](c2ccc3c(c2)OCO3)[C@@H](C(=O)O)[C@@H]1c1ccc(OC)c(F)c1)S(=O)(=O)CCCC(F)(F)F (stereo in doubt; 15e) | – | 0.32 | – | Cmax [6]: 1200 ng/mL; AUC (Rattus norvegicus): 4300 ng·h/mL; bioavailability [1]: 25%; half-life [2]: 4.3 h; half-life [7]: 8.9 h; IC50 [9]: 0.2 nM; IC50 [10]: 1.46 nM |
| CCCCN(CCCC)C(=O)CN1C[C@H](c2ccc3c(c2)OCO3)[C@@H](C(=O)O)[C@@H]1c1ccc(OC)cc1 | – | – | – | bioavailability [1]: 70% |
| CCCCN(CCN1C[C@H](c2ccc3c(c2)OCO3)[C@@H](C(=O)O)[C@@H]1c1ccc(OC)cc1)S(=O)(=O)CCC | 30 | 60 | 2 | – |
| CCCCCS(=O)(=O)N(CCC)CCN1C[C@H](c2ccc3c(c2)OCO3)[C@@H](C(=O)O)[C@@H]1c1ccc2c(c1)OCCO2 | 10 | 7 | 0.66 | – |
| CCCc1cc(C(=O)O)ccc1OC(C(=O)NS(=O)(=O)c1ccc(C(C)C)cc1)c1ccc2c(c1)OCO2 [L-754142] | 17 | – | – | bioavailability [1]: 60%; half-life [2]: 2 h; IC50 [3]: 4.4 nM; IC50 (Endothelin-1 receptor [4]): 0.26 nM |
| CCCN(CCN1C[C@H](c2ccc3c(c2)OCO3)[C@@H](C(=O)O)[C@@H]1c1ccc(OC)cc1)S(=O)(=O)CCCCl | 3.1 | 6.3 | 2 | – |
| CCCCS(=O)(=O)N(CCC)CCN1C[C@H](c2ccc3c(c2)OCO3)[C@@H](C(=O)O)[C@@H]1c1ccc(OC)cc1 | 4.7 | 9.4 | 2 | – |
| CCCN(CCN1C[C@H](c2ccc3c(c2)OCO3)[C@@H](C(=O)O)[C@@H]1c1ccc(OC)cc1)S(=O)(=O)CCC | 22 | 36 | 1.6 | – |
| CCCCCS(=O)(=O)N(CCC)CCN1C[C@H](c2ccc3c(c2)OCO3)[C@@H](C(=O)O)[C@@H]1c1ccc(OC)c(F)c1 (stereo in doubt; 15b) | – | 0.29 | – | Cmax [6]: 2400 ng/mL; AUC (Rattus norvegicus): 11200 ng·h/mL; bioavailability [1]: 54%; half-life [2]: 5 h; half-life [7]: 8.1 h; IC50 [9]: 0.28 nM; IC50 [10]: 1.28 nM |
| CCCCCS(=O)(=O)N(CCC)CCN1C[C@H](c2ccc3c(c2)OCO3)[C@@H](C(=O)O)[C@@H]1c1ccc(OCC)c(F)c1 | 2 | 2.6 | 1.3 | – |
| CCCN(CCN1C[C@H](c2ccc3c(c2)OCO3)[C@@H](C(=O)O)[C@@H]1c1ccc(OC)cc1)S(=O)(=O)c1ccc(OC)cc1 | 120 | 66 | 0.53 | – |
| CCCCCS(=O)(=O)N(CCC)CCN1C[C@H](c2ccc3c(c2)OCO3)[C@@H](C(=O)O)[C@@H]1c1ccc(OC)c(OC)c1 | 32 | 73 | 2.3 | – |
| CCCN(CCN1C[C@H](c2ccc3c(c2)OCO3)[C@@H](C(=O)O)[C@@H]1c1ccc(OC)cc1)S(=O)(=O)c1ccc(C)cc1 | 10 | 85 | 8.3 | – |
| CCCS(=O)(=O)N(C)CCN1C[C@H](c2ccc3c(c2)OCO3)[C@@H](C(=O)O)[C@@H]1c1ccc(OC)cc1 | 26 | 260 | 10 | – |
| CCCN(CCN1C[C@H](c2ccc3c(c2)OCO3)[C@@H](C(=O)O)[C@@H]1c1ccc(OC)cc1)S(=O)(=O)CC(C)C | 6.6 | 5.2 | 0.78 | – |
| CCCOc1ccc2c(c1)[C@@H](c1ccc(OC)cc1OCCO)[C@H](C(=O)O)[C@H]2c1ccc2c(c1)OCO2 | 100 | – | – | bioavailability [1]: 60%; half-life [2]: 2 h; Ki [3]: 110 nM; Ki (Endothelin-1 receptor [4]): 1.1 nM |
| CCCCCCS(=O)(=O)N(CCC)CCN1C[C@H](c2ccc3c(c2)OCO3)[C@@H](C(=O)O)[C@@H]1c1ccc(OC)c(F)c1 (stereo in doubt; 15c) | – | 0.34 | – | Cmax [6]: 700 ng/mL; AUC (Rattus norvegicus): 2800 ng·h/mL; bioavailability [1]: 40%; half-life [2]: 3.3 h; half-life [7]: 6.4 h; IC50 [9]: 0.48 nM; IC50 [10]: 1.12 nM |
| CCCCCCCS(=O)(=O)N(CCC)CCN1C[C@H](c2ccc3c(c2)OCO3)[C@@H](C(=O)O)[C@@H]1c1ccc(OC)cc1 | 11 | 57 | 5.1 | – |
| CCCCCS(=O)(=O)N(CCC)CCN1C[C@H](c2ccc3c(c2)OCO3)[C@@H](C(=O)O)[C@@H]1c1ccc(F)c(F)c1 | 3.8 | 68 | 18 | – |
| CCCCCS(=O)(=O)N(CCC)CCN1C[C@H](c2ccc3c(c2)OCO3)[C@@H](C(=O)O)[C@@H]1c1ccc(OC)cc1 | 7.2 | 4.1 | 0.57 | – |
| CCCOc1ccc2c(c1)[C@@H](c1ccc(OC)cc1OCC(=O)O)[C@H](C(=O)O)[C@H]2c1ccc2c(c1)OCO2 [SB-209670] | 90 | – | – | Ki [3]: 18 nM; Ki (Endothelin-1 receptor [4]): 0.2 nM |
| CCCN(CCN1C[C@H](c2ccc3c(c2)OCO3)[C@@H](C(=O)O)[C@@H]1c1ccc(OC)cc1)S(=O)(=O)c1ccccc1 | 150 | 210 | 1.4 | – |

Reference: ChEMBL document CHEMBL1130174, “Pyrrolidine-3-carboxylic acids as endothelin antagonists. 2. Sulfonamide-based ETA/ETB mixed antagonists” (J Med Chem, 1997)
